Source: ChEMBL document CHEMBL4350987, “Design, synthesis and biological evaluation of novel substituted purine isosters as EGFR kinase inhibitors, with promising pharmacokinetic profile and in vivo efficacy” (Eur J Med Chem, 2019)
Active and inactive are the calls of the source. The calls are words filed in the database; no cut-off is given here.

Experiments:
[1] = system: A549; experiment: Antiproliferative activity against human A549 cells overexpressing EGFR assessed as reduction in cell viability at 1 to 60 uM incubated for 72 hrs by MTT assay; assay type: functional, cell-based
[2] = target: Receptor tyrosine-protein kinase erbB-2 (Homo sapiens) (UniProt P04626); experiment: Inhibition of human recombinant GST-tagged HER2 (catalytic domain 676 to end residues) autophosphorylation expressed in baculovirus infected Sf9 cells using poly( Glu, Tyr) 4:1 as substrate at 10 uM incubated for 60 mins by ELISA relative to control
Chain of Receptor tyrosine-protein kinase erbB-2 (Homo sapiens) (P04626 whole entry, the tested form may be a part): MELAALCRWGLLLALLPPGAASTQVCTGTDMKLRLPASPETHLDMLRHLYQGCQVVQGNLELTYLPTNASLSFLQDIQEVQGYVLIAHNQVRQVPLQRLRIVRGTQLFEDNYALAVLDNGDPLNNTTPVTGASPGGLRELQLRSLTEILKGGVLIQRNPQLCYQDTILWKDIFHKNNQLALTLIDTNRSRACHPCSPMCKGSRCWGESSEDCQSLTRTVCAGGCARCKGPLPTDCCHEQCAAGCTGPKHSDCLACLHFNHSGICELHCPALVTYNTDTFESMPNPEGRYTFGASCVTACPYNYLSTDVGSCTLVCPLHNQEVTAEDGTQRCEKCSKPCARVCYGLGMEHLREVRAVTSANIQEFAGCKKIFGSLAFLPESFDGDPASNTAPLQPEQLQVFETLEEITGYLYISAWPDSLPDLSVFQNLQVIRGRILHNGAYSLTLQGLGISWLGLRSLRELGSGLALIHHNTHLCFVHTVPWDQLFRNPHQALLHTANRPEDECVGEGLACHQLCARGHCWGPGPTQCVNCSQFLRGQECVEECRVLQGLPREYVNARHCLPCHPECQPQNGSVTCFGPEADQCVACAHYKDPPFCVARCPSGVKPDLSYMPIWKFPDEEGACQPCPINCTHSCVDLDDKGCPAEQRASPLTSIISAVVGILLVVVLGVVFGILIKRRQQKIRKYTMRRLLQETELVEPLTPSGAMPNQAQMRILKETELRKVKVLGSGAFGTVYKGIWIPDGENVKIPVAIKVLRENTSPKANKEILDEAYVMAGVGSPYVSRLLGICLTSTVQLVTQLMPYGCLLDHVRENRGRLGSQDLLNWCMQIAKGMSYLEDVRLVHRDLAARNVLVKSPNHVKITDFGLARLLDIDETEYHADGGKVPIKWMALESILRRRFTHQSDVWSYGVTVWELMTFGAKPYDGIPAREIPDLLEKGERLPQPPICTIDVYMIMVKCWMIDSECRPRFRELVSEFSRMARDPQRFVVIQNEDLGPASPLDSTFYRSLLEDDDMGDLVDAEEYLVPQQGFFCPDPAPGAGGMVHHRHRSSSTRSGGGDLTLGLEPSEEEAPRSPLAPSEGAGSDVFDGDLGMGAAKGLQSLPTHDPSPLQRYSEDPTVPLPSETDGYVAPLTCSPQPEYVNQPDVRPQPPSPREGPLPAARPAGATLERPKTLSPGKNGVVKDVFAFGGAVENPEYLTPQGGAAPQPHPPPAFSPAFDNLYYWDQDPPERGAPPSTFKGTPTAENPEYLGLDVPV
Summary of the method: (§1)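 Wells coated with poly-Glu,Tyr (4:1), 20 µg/well overnight at 4 °C, then blocked with 5% BSA. GST-HER2 added at 200 ng/mL final in HEPES/NaCl/NaVO₄/BSA buffer. Reaction started with ATP spanning Km plus 10 mM MnCl₂ final, run 60 min at 37 °C, stopped with EDTA. Phosphotyrosine detected with HRP anti-pTyr and ABTS at 405 nm; triplicate.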

[3] = target: Receptor tyrosine-protein kinase erbB-2 (Homo sapiens) (UniProt P04626); experiment: Inhibition of HER2 autophosphorylation in human HCC1954 cells overexpressing HER2 at 0.02 to 2 uM incubated for 1 hr by Western blot analysis; assay type: cell-based
Summary of the method: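 HCC-1954 cells at 60-70% confluence exposed to 0.02 and 2 μM compound for 1 h, then lysed in RIPA with protease inhibitors. About 10 µg protein separated by SDS-PAGE and blotted to PVDF. Phospho- and total HER2 antibodies at 1:1000, HRP secondaries, ECL read-out; β-actin used for normalization.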

[4] = target: Receptor tyrosine-protein kinase erbB-2 (Homo sapiens) (UniProt P04626); experiment: Inhibition of human recombinant GST-tagged HER2 (catalytic domain 676 to end residues) autophosphorylation expressed in baculovirus infected Sf9 cells using poly( Glu, Tyr) 4:1 as substrate at 1 uM incubated for 60 mins by ELISA relative to control; summary of the method: as §1
[5] = system: HCC1954; experiment: Antiproliferative activity against human HCC1954 cells overexpressing HER2 assessed as reduction in cell viability at 1 to 60 uM incubated for 72 hrs by MTT assay; assay type: functional, cell-based
[6] = Toxicity in NOD/SCID mouse xenografted with human A549 cells overexpressing EGFR assessed as changes in body weight at 86 micromol/kg, po administered once daily for 27 days; assay type: organism-based; settings: in vivo, 648 h
Summary of the method: (§2)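 NOD/SCID mice (n=4 per group, 2 male, 2 female) injected in each flank with 5×10⁶ A549 cells in DMEM, 10% FBS. Daily oral dosing started at about 150–160 mm³ tumors; vehicle 0.5% carboxymethyl cellulose: 0.1% Tween 80 in water. Caliper measurements every three days, V = π×D×d²/6. Body weight and signs of discomfort monitored. Study ended day 27, 2 h post last dose.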

[7] = AUC (0 to 24 hrs) in C57BL/6N mouse at 34 micromol/kg, po measured upto 24 hrs by LC-MS/MS analysis; assay type: ADME, organism-based; design: time < 24 hr, route oral; settings: in vivo, 34 µmol/kg
Summary of the method: (§3)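 Male C57BL/6N mice, 10-12 weeks old, n = 5 per group, fasted overnight, single oral gavage dose in 0.5% carboxymethyl cellulose: 0.1% Tween 80 in water. Serial tail bleeds of 10 μL at 0.25, 0.5, 1, 2, 4, 6, 8 and 24 h into 0.1 M citric acid pH 4.5, stored at -80 °C. Samples processed by protein precipitation and evaporation, then quantified in blood by LC-MS/MS.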

[8] = Cmax in C57BL/6N mouse at 34 micromol/kg, po measured upto 24 hrs by LC-MS/MS analysis; assay type: ADME, organism-based; design: route oral; settings: in vivo, 34 µmol/kg; summary of the method: as §3
[9] = system: A549; experiment: Antiproliferative activity against human A549 cells overexpressing EGFR assessed as reduction in cell viability incubated for 72 hrs by MTT assay; assay type: functional, cell-based; settings: A549, 72 h
Summary of the method: (§4)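 Cells seeded at 5×10^3/well in complete medium (DMEM or RPMI, 10% FBS) and left 24 h at 37 °C, 5% CO2. Compounds added at 0.5–150 μM for 72 h. MTT (0.3 mg/mL in PBS) applied for 3 h, formazan dissolved in DMSO, OD read at 570 nm against 650 nm reference. IC50 from four-parameter logistic fit; three experiments in triplicate.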

[10] = system: HCC1954; experiment: Antiproliferative activity against human HCC1954 cells overexpressing HER2 assessed as reduction in cell viability incubated for 72 hrs by MTT assay; assay type: functional, cell-based; settings: HCC1954, 72 h; summary of the method: as §4
[11] = Drug concentration in NOD/SCID mouse blood xenografted with human A549 cells overexpressing EGFR at 86 micromol/kg, po administered once daily for 27 days and measured at day 27 at 2 hrs after last administered dose by LC-MS/MS analysis; assay type: ADME, organism-based; settings: 86 µmol/kg, read-out: Ct
Summary of the method: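 A549 xenografts in NOD/SCID mice dosed orally once daily for 27 days, vehicle 0.5% carboxymethyl cellulose: 0.1% Tween 80 in water. Blood collected 2 h after the final dose on day 27, with animals euthanized under isoflurane. Drug level quantified by LC-MS/MS.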

[12] = target: Epidermal growth factor receptor (Homo sapiens) (UniProt P00533); experiment: Inhibition of EGFR autophosphorylation in human A549 cells overexpressing EGFR at 1 to 10 uM treated with compound for 10 mins prior to EGF stimulation for 10 mins by Western blot analysis; assay type: cell-based
Chain of Epidermal growth factor receptor (Homo sapiens) (P00533 whole entry): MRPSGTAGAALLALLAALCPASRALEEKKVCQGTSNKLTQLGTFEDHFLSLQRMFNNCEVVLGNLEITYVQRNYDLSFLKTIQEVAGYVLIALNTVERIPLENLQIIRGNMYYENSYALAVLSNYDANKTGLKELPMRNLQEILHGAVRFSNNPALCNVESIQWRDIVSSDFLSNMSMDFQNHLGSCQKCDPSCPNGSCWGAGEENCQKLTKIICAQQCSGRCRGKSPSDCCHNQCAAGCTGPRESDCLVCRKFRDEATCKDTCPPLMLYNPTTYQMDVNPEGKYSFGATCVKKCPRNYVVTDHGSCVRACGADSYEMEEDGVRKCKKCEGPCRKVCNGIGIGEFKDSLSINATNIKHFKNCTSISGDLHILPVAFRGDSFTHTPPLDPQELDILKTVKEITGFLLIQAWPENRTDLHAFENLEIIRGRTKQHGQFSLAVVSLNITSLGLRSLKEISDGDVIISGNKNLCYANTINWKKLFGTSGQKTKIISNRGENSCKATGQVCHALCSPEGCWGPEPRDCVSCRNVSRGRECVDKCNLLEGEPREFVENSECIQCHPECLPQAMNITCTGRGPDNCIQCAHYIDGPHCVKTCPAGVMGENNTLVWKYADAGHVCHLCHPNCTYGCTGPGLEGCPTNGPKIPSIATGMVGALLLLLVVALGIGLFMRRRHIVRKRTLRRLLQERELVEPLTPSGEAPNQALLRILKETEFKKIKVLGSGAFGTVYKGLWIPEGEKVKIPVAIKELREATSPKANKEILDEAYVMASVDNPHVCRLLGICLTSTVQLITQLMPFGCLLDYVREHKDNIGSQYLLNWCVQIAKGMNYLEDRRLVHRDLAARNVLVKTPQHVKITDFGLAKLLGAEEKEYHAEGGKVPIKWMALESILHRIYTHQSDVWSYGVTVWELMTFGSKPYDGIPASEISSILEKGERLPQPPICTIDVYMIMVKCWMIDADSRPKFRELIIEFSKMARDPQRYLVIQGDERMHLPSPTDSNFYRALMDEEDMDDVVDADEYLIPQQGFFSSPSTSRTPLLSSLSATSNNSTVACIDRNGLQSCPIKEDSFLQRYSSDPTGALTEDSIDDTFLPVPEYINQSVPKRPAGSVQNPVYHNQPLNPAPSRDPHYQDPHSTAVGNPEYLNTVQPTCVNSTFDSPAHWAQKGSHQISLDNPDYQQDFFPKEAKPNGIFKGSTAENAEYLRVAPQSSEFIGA
Summary of the method: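 A549 cells grown to 60-70% confluence, then serum-starved 24 h. Exposed to compound for 10 min, then stimulated with 100 ng/mL EGF for 10 min at 37 °C and lysed in RIPA with protease inhibitors. About 10 µg protein run on SDS-PAGE, blotted to PVDF. Phospho- and total EGFR probed at 1:1000, HRP secondaries, ECL detection; β-actin for normalization.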

[13] = system: MCF7; experiment: Antiproliferative activity against human MCF7 cells assessed as reduction in cell viability incubated for 72 hrs by MTT assay; assay type: functional, cell-based; settings: MCF7, 72 h; summary of the method: as §4
[14] = system: NCI-H1975; experiment: Antiproliferative activity against human NCI-H1975 cells assessed as reduction in cell viability incubated for 72 hrs by MTT assay; assay type: functional, cell-based; settings: NCI-H1975, 72 h; summary of the method: as §4
[15] = Drug uptake in human A549 cells overexpressing EGFR at 1 uM measured after 24 hrs by LC-MS/MS analysis; assay type: ADME, cell-based; settings: a549, 24 h
Summary of the method: (§5)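 A549 cells plated at 1.5×10^5 cells/well and exposed to 1 µM compound for 1, 4, 8, 24 and 48 h. Cells washed twice with ice-cold PBS, then lysed. Intracellular amount measured by LC-MS/MS against standard curves with a stable internal standard.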

[16] = Tmax in C57BL/6N mouse at 34 micromol/kg, po measured upto 24 hrs by LC-MS/MS analysis; assay type: ADME, organism-based; settings: in vivo, 34 µmol/kg; summary of the method: as §3
[17] = Drug uptake in human A549 cells overexpressing EGFR at 1 uM measured after 48 hrs by LC-MS/MS analysis; assay type: ADME, cell-based; settings: a549, 48 h; summary of the method: as §5
[18] = AUC (1 to 48 hrs) in human A549 cells overexpressing EGFR at 1 uM measured per 0.1 million cells by LC-MS/MS analysis; settings: a549, 48 h
[19] = system: A549; experiment: Antitumor activity against human A549 cells overexpressing EGFR xenografted in NOD/SCID mouse assessed as tumor volume at 86 micromol/kg, po administered once daily for 27 days measured at day 27 at 2 hrs after last administered dose (reference value: 1869 +/- 134 mm3); assay type: functional; summary of the method: as §2

inhibition [2]	inhibition [3]	inhibition [4]	AUC(0-t) at 24 h [7]	Cmax [8]	IC50 [9]	IC50 [10]	concentration at 2 h [11]	inhibition [12]	IC50 [13]	IC50 [14]	Drug uptake [15]	Tmax [16]	Drug uptake [17]	AUC [18]	Structure (SMILES)	inhibition [1]	inhibition [5]	Activity [6]	Activity [19]
86%	Active	51%	–	–	–	–	–	–	–	–	–	–	–	–	Fc1cccc(COc2ccc(Nc3ncnc4[nH]c(-c5ccco5)nc34)cc2Cl)c1	Active	Active	–	–
58%	–	24%	2.1 µM·h	300 nM	3 µM	9 µM	640 nM	Active	126 µM	10 µM	Active	2 h	0.04 nmol/100,000 cells	1.5 nmol/100.000 cells x h	Fc1cccc(COc2ccc(Nc3ccnc4[nH]c(-c5ccco5)nc34)cc2Cl)c1	Active	Active	Non-Toxic	1311 mm3
34%	Active	25%	–	–	–	–	–	Active	–	–	–	–	–	–	CS(=O)(=O)CCNCc1ccc(-c2nc3c(Nc4ccc(OCc5cccc(F)c5)c(Cl)c4)nccc3[nH]2)o1	–	–	–	–
97%	Active	86%	6.7 µM·h	1470 nM	11 µM	5 µM	2810 nM	–	95 µM	9 µM	–	2 h	0.02 nmol/100,000 cells	1.06 nmol/100.000 cells x h	CS(=O)(=O)CCNCc1ccc(-c2ccc3ncnc(Nc4ccc(OCc5cccc(F)c5)c(Cl)c4)c3c2)o1 [LAPATINIB]	–	–	–	1338 mm3
46%	Active	33%	–	–	–	–	–	Active	–	–	–	–	–	–	CS(=O)(=O)CCNCc1ccc(-c2nc3c(Nc4ccc(OCc5cccc(F)c5)c(Cl)c4)ccnc3[nH]2)o1	inactive	inactive	–	–
32%	–	28%	0.87 µM·h	70 nM	33 µM	14 µM	–	Active	105 µM	30 µM	–	2 h	0.01 nmol/100,000 cells	0.35 nmol/100.000 cells x h	CS(=O)(=O)CCNCc1ccc(-c2nc3c(Nc4ccc(OCc5cccc(F)c5)c(Cl)c4)ncnc3[nH]2)o1	Active	Active	–	–
86%	–	82%	–	–	–	–	–	–	–	–	–	–	–	–	Fc1cccc(COc2ccc(Nc3nccc4[nH]c(-c5ccco5)nc34)cc2Cl)c1	inactive	inactive	–	–
13%	Active	0%	–	–	–	–	–	–	–	–	–	–	–	–	CS(=O)(=O)CCNCc1ccc(-c2nc3c(Nc4ccc(OCc5cccc(F)c5)c(Cl)c4)ncc(F)c3[nH]2)o1	–	–	–	–
79%	–	10%	–	–	–	–	–	–	–	–	–	–	–	–	Fc1cccc(COc2ccc(Nc3ncc(F)c4[nH]c(-c5ccco5)nc34)cc2Cl)c1	–	–	–	–
